ChEMBL document CHEMBL3351381, “Synthesis, structure-activity relationship studies, and antibacterial evaluation of 4-chromanones and chalcones, as well as olympicin A and derivatives” (J Med Chem, 2014)
Values after ≈ are worked out from the molar mass of the structure shown. Active and inactive are the calls of the source. The rule behind the calls is not given here.

Columns and labels:
[1] = Inhibition of purified recombinant Escherichia coli topoisomerase 1 assessed as relaxation of supercoiled plasmid DNA after 30 mins by electrophoretic analysis
Pseudomonas aeruginosa = test: Antimicrobial activity against Pseudomonas aeruginosa PAO1 at >200 ug/ml by microbroth dilution method; assay type: functional
Staphylococcus aureus [2] = test: Bactericidal activity against Staphylococcus aureus Newman assessed as log reduction in bacterial cell count at MIC up to 24 hrs by time-kill assay relative to control; assay type: functional
[3] = Inhibition of Escherichia coli topoisomerase 4 assessed as inhibition of decatenation of catenated kinetoplast DNA after 30 mins by electrophoretic analysis
Vero = test: Cytotoxicity against african green monkey Vero cells assessed as reduction in cell viability by MTT assay; assay type: cell-based; conditions: Chlorocebus sabaeus
How it was run: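 Vero kidney epithelial cells (ATCC CCL-81) in DMEM/10% FBS, trypsinized, seeded near 10% confluence, left overnight to adhere; medium swapped for DMEM/FBS with 2-fold serial compound dilutions.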

Staphylococcus aureus [4] = test: Antimicrobial activity against Staphylococcus aureus Newman; assay type: functional
Escherichia coli [5] = test: Antimicrobial activity against Escherichia coli K-12 by microbroth dilution method; assay type: functional
[6] = Solubility of the compound in DMEM/FBS medium; assay type: physicochemical
How it was run: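 Solubility limit estimated from 2-fold serial dilutions in DMEM with 5% FBS kept overnight at 37 °C; highest concentration with no visible precipitate taken.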

Staphylococcus aureus [7] = test: Disruption of membrane potential in Staphylococcus aureus Newman assessed as […] at 4 times MIC using DiOC2(3) probe by fluorescence assay; assay type: functional
How it was run: (§1)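 S. aureus Newman grown to OD600nm ≈ 0.3 in Mueller–Hinton II, stained with DiOC2(3) and run on flow cytometry; red/green fluorescence ratio gives membrane potential. CCCP positive control, vancomycin negative control.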

[8] = test system: Mycobacterium tuberculosis; test: Antimicrobial activity against Mycobacterium tuberculosis H37Rv by microbroth dilution method; assay type: functional
Escherichia coli [9] = test: Antimicrobial activity against tolC-deficient Escherichia coli by microbroth dilution method; assay type: functional
Staphylococcus aureus [10] = test: Antimicrobial activity against methicillin-resistant Staphylococcus aureus NRS 70 by microbroth dilution method; assay type: functional
Staphylococcus aureus [11] = test: Antimicrobial activity against methicillin-sensitive Staphylococcus aureus ATCC 29213 by microbroth dilution method; assay type: functional
Staphylococcus aureus [12] = test: Disruption of membrane potential in Staphylococcus aureus Newman assessed as […] using DiOC2(3) probe by fluorescence assay; assay type: functional; how it was run: as §1
Klebsiella pneumoniae = test: Antimicrobial activity against Klebsiella pneumoniae ATCC 33495 at >200 ug/ml by microbroth dilution method; assay type: functional
Staphylococcus aureus [13] = test: Bactericidal activity against Staphylococcus aureus Newman assessed as log reduction in bacterial cell count at 4 times MIC up to 24 hrs by time-kill assay relative to control; assay type: functional
Enterococcus faecalis = test: Antimicrobial activity against Enterococcus faecalis ATCC 33186 by microbroth dilution method; assay type: functional
[14] = Selectivity index, ratio of CC50 for african green monkey Vero cells to IC50 for methicillin-resistant Staphylococcus aureus NRS 70; assay type: functional
How it was run: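 Vero kidney epithelial cells were grown in DMEM/10% FBS, trypsinized, seeded at about 10% confluence and left overnight to adhere. They were then exposed to 2-fold serial compound dilutions in DMEM/FBS, and viability was read by MTT after overnight solubilization. SI = cytotoxic IC50 divided by MIC against MRSA.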

Staphylococcus aureus [15] = test: Bacteriostatic activity against Staphylococcus aureus Newman assessed as log reduction in bacterial cell count at 4 times MIC up to 24 hrs by time-kill assay relative to control; assay type: functional
DNA gyrase = DNA gyrase (Escherichia coli, UniProt P0AES4+P0AES6); test: Inhibition of Escherichia coli DNA gyrase assessed as supercoiled plasmid DNA formation after 30 mins by electrophoretic analysis; assay type: protein-complex assay
Staphylococcus aureus [16] = test: Bactericidal activity against Staphylococcus aureus Newman assessed as log reduction in bacterial cell count at 4 times MIC at 6 hrs by time-kill assay relative to control; assay type: functional

SMILES	IC50 [1] [µM]	MIC (Pseudomonas aeruginosa) [mg/L]	IC50 [3] [µM]	IC50 (Vero) [mg/L]	MIC (Staphylococcus aureus [4]) [mg/L]	MIC (Escherichia coli [5]) [mg/L]	solubility [6] [mg/mL]	Activity (Staphylococcus aureus [7])	MIC [8] [mg/L]	MIC (Escherichia coli [9]) [mg/L]	MIC (Staphylococcus aureus [10]) [mg/L]	MIC (Staphylococcus aureus [11]) [mg/L]	Activity (Staphylococcus aureus [12])	MIC (Klebsiella pneumoniae) [mg/L]	MIC (Enterococcus faecalis) [mg/L]	Selectivity Index [14]	IC50 (DNA gyrase) [µM]	further results
CC1(C)C2CC=C(/C=C/C(=O)c3ccc(O)cc3O)C1C2 (stereo unspecified)	> 500	> 200	60	6.9 (≈ 24.3 µM)	1.56 (≈ 5.49 µM)	> 200	> 0.2	Active	100 (≈ 352 µM)	1.56 (≈ 5.49 µM)	1.56 (≈ 5.49 µM)	1.56 (≈ 5.49 µM)	Dose-dependent effect	> 200	3.13 (≈ 11 µM)	4.4	–	LCK (Staphylococcus aureus [2]): 3; LCK (Staphylococcus aureus [13]): >6
O=C(/C=C/c1ccc(N2CCCCC2)cc1)c1ccc(O)cc1O	> 500	> 200	500	16.7 (≈ 51.6 µM)	–	> 200	0.1 (≈ 309 µM)	Active	100 (≈ 309 µM)	12.5 (≈ 38.7 µM)	3.13 (≈ 9.68 µM)	3.13 (≈ 9.68 µM)	Dose-dependent effect	> 200	25 (≈ 77.3 µM)	5.3	> 1000	LCK (Staphylococcus aureus [15]): <=3
N#CC(C#N)=NNc1cccc(Cl)c1 [CARBONYL CYANIDE M-CHLOROPHENYLHYDRAZONE]	–	–	–	–	6.25 (≈ 30.5 µM)	–	–	–	–	–	–	–	–	–	–	–	–	–
CC(C)=CCCC(C)CC1CC(=O)c2c(O)cc(O)cc2O1 (stereo unspecified)	–	> 200	–	27 (≈ 88.7 µM)	–	> 200	> 0.2	Active	200 (≈ 657 µM)	1.56 (≈ 5.13 µM)	3.13 (≈ 10.3 µM)	–	Dose-dependent effect	> 200	6.25 (≈ 20.5 µM)	8.6	–	–
C=CCOc1ccccc1/C=C/C(=O)c1ccc(O)cc1O	> 500	> 200	250	21.2 (≈ 71.5 µM)	–	> 200	> 0.2	–	200 (≈ 675 µM)	3.13 (≈ 10.6 µM)	0.39 (≈ 1.32 µM)	6.25 (≈ 21.1 µM)	–	> 200	12.5 (≈ 42.2 µM)	54.4	–	LCK (Staphylococcus aureus [16]): 6
CCCCCCOc1ccccc1C1CC(=O)c2ccc(O)cc2O1 (stereo unspecified)	> 500	> 200	> 1000	24.5 (≈ 72 µM)	–	> 200	> 0.2	–	> 200	1.56 (≈ 4.58 µM)	1.56 (≈ 4.58 µM)	1.56 (≈ 4.58 µM)	–	> 200	50 (≈ 147 µM)	15.7	> 1000	–
CCCCCCCC1CC(=O)c2c(O)cc(O)cc2O1 (stereo unspecified)	> 500	> 200	120	33 (≈ 119 µM)	–	> 200	0.15 (≈ 539 µM)	–	50 (≈ 180 µM)	1.56 (≈ 5.6 µM)	3.13 (≈ 11.2 µM)	12.5 (≈ 44.9 µM)	–	> 200	200 (≈ 719 µM)	10.5	> 1000	–
CC[C@H](C)C(=O)c1c(O)cc(O)cc1OC/C=C(\C)CCC=C(C)C [OLYMPICIN A]	> 500	> 200	30	–	–	> 200	–	Active	–	–	1.56 (≈ 4.5 µM)	–	Dose-dependent effect	> 200	–	–	–	–
CCCCCCOc1ccccc1/C=C/C(=O)c1ccc(O)cc1O	> 500	> 200	60	7.2 (≈ 21.2 µM)	–	> 200	> 0.2	–	> 200	> 200	0.78 (≈ 2.29 µM)	3.13 (≈ 9.19 µM)	–	> 200	1.56 (≈ 4.58 µM)	9.2	> 1000	–
CN[C@H](CC(C)C)C(=O)N[C@H]1C(=O)N[C@@H](CC(N)=O)C(=O)N[C@H]2C(=O)N[C@H]3C(=O)N[C@H](C(=O)N[C@H](C(=O)O)c4cc(O)cc(O)c4-c4cc3ccc4O)[C@H](O)c3ccc(c(Cl)c3)Oc3cc2cc(c3O[C@@H]2O[C@H](CO)[C@@H](O)[C@H](O)[C@H]2O[C@H]2C[C@](C)(N)[C@H](O)[C@H](C)O2)Oc2ccc(cc2Cl)[C@H]1O [VANCOMYCIN]	–	> 200	–	–	0.8 (≈ 0.552 µM)	100 (≈ 69 µM)	–	inactive	–	100 (≈ 69 µM)	< 0.2	0.39 (≈ 0.269 µM)	–	> 200	0.78 (≈ 0.538 µM)	–	–	–
